High-throughput results as filed in PubChem BioAssay.
Only some compounds are listed: those with a hit (about 1.9% of all), similar ones and a draw of the others.
M4 ag = CHRM4 agonism in calcium assay | P08173 | CHO-K1 hM4/Gqi5, Fluo-8 calcium fluorescence; vehicle 0%, full acetylcholine response 100% | activation, % at 3 µM | actives 0.14% (n = 360,000);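 active = activation above the run mean over all test wells plus 3 SD, cut at about 32% in these data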;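 also: peak over basal fluorescence ratio per well then scaled between controls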
CHRM4 antagonist = CHRM4 antagonism in calcium assay; P08173; CHO-hM4 cells, ACh EC80, Fluo-8 calcium fluorescence; inhibition, % at 3 µM; actives 0.73% (n = 360,000);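 active = inhibition above its plate's cutoff, the mean inhibition of sample wells plus 3 SD, cut at about 27% in these data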
M5 antag = blocks acetylcholine activation of human M5 receptor; P08912; CHO-hM5 cells, Fluo-8 calcium fluorescence, ACh EC80; inhibition, % at 3 µM; actives 0.59% (n = 360,000); AID 624040;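 active = inhibition above a per-plate cutoff, the mean of that plate's test compounds plus 3 SD, cut at about 27% in these data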
Target sequence (P08912 whole entry, looked up): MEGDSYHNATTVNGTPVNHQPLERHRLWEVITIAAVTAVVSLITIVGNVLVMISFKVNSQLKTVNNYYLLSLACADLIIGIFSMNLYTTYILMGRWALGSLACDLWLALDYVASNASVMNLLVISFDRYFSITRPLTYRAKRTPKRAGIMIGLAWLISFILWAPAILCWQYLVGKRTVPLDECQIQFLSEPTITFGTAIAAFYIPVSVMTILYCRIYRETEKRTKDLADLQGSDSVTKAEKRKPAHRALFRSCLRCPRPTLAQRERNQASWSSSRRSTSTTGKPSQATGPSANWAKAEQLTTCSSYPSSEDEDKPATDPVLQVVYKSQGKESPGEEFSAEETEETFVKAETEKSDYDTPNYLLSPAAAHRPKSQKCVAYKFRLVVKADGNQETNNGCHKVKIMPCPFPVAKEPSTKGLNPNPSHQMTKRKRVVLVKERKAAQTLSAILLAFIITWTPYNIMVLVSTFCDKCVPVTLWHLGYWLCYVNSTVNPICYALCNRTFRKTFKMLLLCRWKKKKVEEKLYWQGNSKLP
CHRM4 PAM = CHRM4 positive allosteric modulation | CHO-K1 hM4/Gqi5, Fluo-8 calcium fluorescence, ACh EC20; 0% = ACh EC20, 100% = maximal ACh | P08173 | activation, % at 3 µM | AID 624126 | actives 0.4% (n = 360,000);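 active = activation above its plate's cutoff, the mean activation of sample wells plus 3 SD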
M5 PAM = positive allosteric modulators of human muscarinic M5 receptor | activation, % at 3 µM | P08912 | CHO-K1 hM5, Fluo-8 calcium, ACh EC20 PAM; 0% = ACh EC20, 100% = ACh EC100 | actives 0.3% (n = 360,000) | AID 624038;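 active = activation above the run cutoff, the mean activation of all test compounds plus 3 SD, cut at about 18% in these data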
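Measured by: Fluo-8 calcium fluorescence; material: human M5 receptor in CHO-K1 cells; schedule: Post-acetylcholine fluorescence recording 140 s; benchmarks: low control EC20 acetylcholine (0%), high control EC100 acetylcholine (100%); read-out: Max/basal fluorescence ratio as % of EC20–EC100 ACh window; compound: single dose, 3 µM nominal final test concentration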
M5 ag = CHRM5 agonism in calcium assay; CHO-K1 hM5 cells, Fluo-8 calcium fluorescence; 0% DMSO wells, 100% maximal acetylcholine response; activation, % at 3 µM; actives 0.19% (n = 360,000);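 active = activation above the run's mean over test compounds plus 3 SD, cut at about 23% in these data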;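 also: signal is peak over basal fluorescence ratio across the kinetic read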
A number is an active result; i = inactive.

SMILES	M4 ag	CHRM4 antagonist	M5 antag	CHRM4 PAM	M5 PAM	M5 ag
C[N+](C)(CCOc1ccccc1)Cc1ccccc1	i	i	i	i	i	i
CC1(C)CC(=O)C2=C(C1)NC(=O)CC2c1cc2c(cc1Br)OCO2 (stereo not drawn)	i	i	i	24.0	i	i
O=C(NC1CCCC1)C1CCCN(S(=O)(=O)c2cnc[nH]2)C1 (stereo not drawn)	i	i	i	i	i	i
CCn1c(COc2cccc(C)c2)nnc1SCC(=O)Nc1cccc(C(=O)O)c1	i	i	i	i	i	i
Nc1ccc(S(=O)(=O)N2CCc3ccccc32)cc1	i	i	i	i	i	i
COc1ccccc1NC(=O)C(C)N1C(=O)c2ccccc2C1=O (stereo not drawn)	i	i	i	i	i	i
CCc1ccc(C2CC(c3ccccc3Cl)Nc3nc(N)nn32)cc1 (stereo not drawn)	i	i	i	i	i	24.5
CCOc1ccc(CC(C(=O)NN)C(=O)NN)cc1CN(C)C	i	i	i	19	i	i
Cc1ccc(S(=O)(=O)N(C)CC(=O)NCc2ccncc2)cc1	i	i	i	i	i	i
O=C(O)c1cc(-c2cccs2)[nH]n1	i	i	i	28	i	i
COC(=O)c1ccc(Oc2ccc3nnc(C)n3n2)cc1	i	i	i	i	i	i
CCn1c(Cl)c(C=O)s/c1=N\S(=O)(=O)c1ccccc1	i	74	33	i	i	i
COc1ccc(CNC(=O)CNC(C)c2ccc(F)cc2)cc1 (stereo not drawn)	i	53	i	i	i	i
OC(c1ccccc1)(c1ccccc1)C1CCN(CCCOc2ccc3c(c2)CCCC3)CC1	i	32	i	i	i	i
O=C(Nc1ccncc1)c1ccc(-c2ccccc2)cc1	i	i	33.5	i	i	i
COC(=O)C(C(=O)OC)c1ncccc1NS(=O)(=O)c1ccc(C)cc1	i	i	i	i	i	i
CCOc1ccc(S(=O)(=O)NCc2ccccn2)c(C)c1C	i	i	i	i	i	i
O=C(c1cccc(Cl)c1)C1CCCN(Cc2ccc(N3CCNC3=O)cc2)C1 (stereo not drawn)	i	28.9	i	i	i	i
CCn1cc([N+](=O)[O-])c(C(=O)N2N=C(c3cccc4ccccc34)CC2c2ccccc2O)n1 (stereo not drawn)	i	i	i	i	29	i
COc1ccc(-c2coc3c(C(=O)NCc4ccc(OC)c(OC)c4)cccc23)c(C)c1	i	37	36	i	i	i
COc1ccc(Nc2nc(-c3ccc4c(c3)NC(=O)CO4)cs2)cc1	i	i	i	21.8	i	i
CCn1c(C)nc2cc(C(=O)NNC(=O)[C@@H](NC(=O)c3cc(OC)cc(OC)c3)C(C)C)ccc21	i	i	i	i	i	i
CCC(CC)C(=O)c1c[nH]c(C(=O)NCc2ccccc2)c1	i	i	i	i	i	i
S=c1[nH]nc(Cc2ccccc2)n1Cc1ccco1	i	68	33	i	i	i
COc1ccc(NC(=O)CN(c2ccccc2OC)S(=O)(=O)c2cccs2)cc1Cl	i	i	i	i	i	i
SMILES	M4 ag	CHRM4 antagonist	M5 antag	CHRM4 PAM	M5 PAM	M5 ag
CC(C)(C)C(=O)NC(=S)NNC(=O)c1ccc(Cl)cc1Cl	139	44	36	i	i	98
O=C(NCc1ccco1)c1ccc2c(c1)C(=O)N(C1CCCCC1)C2=O	i	i	i	32	i	i
COc1ccc(-n2nnnc2C(c2cc3ccccc3o2)N2CCN(C/C=C/c3ccccc3)CC2)cc1 (stereo not drawn)	i	i	36.4	i	i	i
CCc1nnc(NC(=O)c2cc(-c3ccccn3)nc3ccccc23)s1	i	i	i	19	i	i
CC1(C)C[C@H]2C3=CCC4[C@@]5(C)CC[C@H](O[C@@H]6O[C@H](C(=O)O)[C@@H](O)[C@H](O)[C@H]6O)[C@@](C)(CO)C5CC[C@@]4(C)[C@]3(C)C[C@H](O)[C@@]2(CO)[C@@H](O)[C@@H]1O (stereo partly drawn)	i	i	i	i	i	i
CCNc1nc(NC(C)C)nc(N(C)C#N)n1	i	i	i	i	i	i
C=CCN(CC=C)C(=O)C1c2ccccc2Oc2ccccc21	i	i	i	i	i	i
O=C(NCc1cccnc1)Nc1cccc([N+](=O)[O-])c1	i	i	28	i	i	i
O=C(N/N=C\c1c(O)ccc2ccccc12)c1ccc(O)cc1	i	i	i	i	i	i
CC(NC(=O)COc1ccccc1)C(c1cccs1)N1CCCC1 (stereo not drawn)	i	i	i	i	i	i
Cn1cc([C@@H]2C[C@H]3CN(Cc4cccc(Cl)c4)C(=O)[C@]34CCCN24)c2ccccc21	i	30	i	i	i	i
CCCN1C(=O)/C(=C/c2ccc(N3CCOCC3)cc2)NC1=S	i	i	i	i	i	i
O=C(NCC(=O)N(CC1CCCO1)C(C(=O)NC1CCCC1)c1cccnc1)c1ccco1 (stereo not drawn)	i	i	i	i	23	i
C#CCOCCOCCOCCNc1nc(N2CCN(C(=O)CCCCCCCCCCNC(=O)[C@@H](CCSC)n3cc(CCO)nn3)CC2)nc(N2CCN(C(=O)CCCCCCCCCCNC(=O)[C@@H]([C@H](C)O)n3cc(C)nn3)CC2)n1	i	i	27	i	i	i
C/C(=N/NC(=O)c1ccc(C)s1)c1cccnc1	i	i	i	i	i	i
COc1ccc2nc(S(=O)Cc3ncc(C)c(OC)c3C)[nH]c2c1 (stereo not drawn)	i	42	i	i	i	i
COC(=O)c1c(C)oc(C)c1S(=O)(=O)NCc1ccc(Cl)cc1Cl	i	i	i	i	i	i
O=C(CCCCCn1c(=S)[nH]c2cc3c(cc2c1=O)OCO3)N1CCN(C2CCCCC2)CC1	i	i	31	i	i	i
Cc1nnsc1C(=O)N1CCCC(N2CCN(c3cccc(C(F)(F)F)c3)CC2)C1 (stereo not drawn)	i	i	i	i	i	i
Nc1c(C(=O)O)sc2nc(-c3ccccc3)cc(-c3ccc(Cl)cc3)c12	i	i	i	i	i	i
CCOC(=O)C1=C[C@@H](CC)N(S(=O)(=O)c2ccc(C)cc2)[C@H]1c1ccccc1	i	i	i	i	i	i
Cc1cc(C(=O)NNC(=S)NCC(C)C)cs1	i	i	i	i	i	i
O=C(NCc1ccco1)c1cccc(NS(=O)(=O)c2ccccc2F)c1	i	i	i	i	19	i
O=C(c1cccc(Cl)c1)C1CCCN(C(=O)c2ccoc2)C1 (stereo not drawn)	i	i	39.2	i	i	i
C/C(=N\NC(=O)c1nn(C)c(C)c1Br)c1cccc(NC(=O)c2ccoc2C)c1	i	i	i	i	21.9	i
Cc1ccc(NC(=S)NC2CCSc3ccccc32)cc1C (stereo not drawn)	i	51.9	28.2	i	i	i
Cc1ccnc(NC(=O)c2cnc(Cl)c(Cl)c2)c1	i	i	i	i	i	i
CCn1c(C)[n+](CC)c2ccc(C(=O)N(C)c3ccccc3)cc21	i	i	i	i	i	i
